Experimental data from article PMC6399515 (Insect Biochemistry and Molecular Biology, 2016).
pIC50: −log10 of the molar value.

Tests used:
CYP6Z2 = biological target: T1, CYP6Z2 (Anopheles gambiae, UniProt A8I285)
T1 sequence (A8I285 1-492): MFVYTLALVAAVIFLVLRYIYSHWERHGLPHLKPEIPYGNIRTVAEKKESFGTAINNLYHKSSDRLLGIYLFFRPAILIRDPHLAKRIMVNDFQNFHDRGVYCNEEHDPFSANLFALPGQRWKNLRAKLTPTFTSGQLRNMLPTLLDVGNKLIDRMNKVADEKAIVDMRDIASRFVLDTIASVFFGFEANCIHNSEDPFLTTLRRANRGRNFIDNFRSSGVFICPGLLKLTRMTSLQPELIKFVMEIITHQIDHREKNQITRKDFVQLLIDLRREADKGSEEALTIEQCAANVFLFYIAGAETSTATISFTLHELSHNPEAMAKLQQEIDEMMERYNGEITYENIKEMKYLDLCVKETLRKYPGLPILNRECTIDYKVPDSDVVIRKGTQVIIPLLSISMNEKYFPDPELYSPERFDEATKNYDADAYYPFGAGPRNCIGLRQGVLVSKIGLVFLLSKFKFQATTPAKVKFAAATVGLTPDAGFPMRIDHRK
T1 sequence (Q86QH5 1-679 partner): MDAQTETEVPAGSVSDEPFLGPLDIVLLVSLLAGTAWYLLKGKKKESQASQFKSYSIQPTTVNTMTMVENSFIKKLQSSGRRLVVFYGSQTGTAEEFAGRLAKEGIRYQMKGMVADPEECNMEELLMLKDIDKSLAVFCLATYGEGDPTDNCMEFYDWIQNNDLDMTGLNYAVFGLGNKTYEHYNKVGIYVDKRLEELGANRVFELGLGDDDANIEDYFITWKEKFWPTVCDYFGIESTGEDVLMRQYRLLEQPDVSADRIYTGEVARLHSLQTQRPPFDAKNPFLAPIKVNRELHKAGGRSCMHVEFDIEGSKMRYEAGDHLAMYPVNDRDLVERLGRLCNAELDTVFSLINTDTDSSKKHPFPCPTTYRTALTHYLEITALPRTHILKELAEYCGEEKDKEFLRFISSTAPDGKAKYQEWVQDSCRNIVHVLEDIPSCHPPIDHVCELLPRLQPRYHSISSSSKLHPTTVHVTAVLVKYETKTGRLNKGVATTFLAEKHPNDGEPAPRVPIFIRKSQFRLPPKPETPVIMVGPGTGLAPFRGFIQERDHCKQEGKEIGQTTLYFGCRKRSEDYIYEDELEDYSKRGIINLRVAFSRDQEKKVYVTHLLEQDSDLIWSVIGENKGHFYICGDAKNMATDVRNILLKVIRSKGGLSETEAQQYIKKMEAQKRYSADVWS
T1 sequence (Q86QH4 1-128 partner): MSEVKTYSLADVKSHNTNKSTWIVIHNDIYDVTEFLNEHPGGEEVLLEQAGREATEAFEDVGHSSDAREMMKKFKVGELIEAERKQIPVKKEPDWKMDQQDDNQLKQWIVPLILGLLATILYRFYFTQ

CYP6P3 [1] = biological target: T2, CYP6P3 (Anopheles gambiae, UniProt Q8T632)
T2 sequence (Q8T632 1-509): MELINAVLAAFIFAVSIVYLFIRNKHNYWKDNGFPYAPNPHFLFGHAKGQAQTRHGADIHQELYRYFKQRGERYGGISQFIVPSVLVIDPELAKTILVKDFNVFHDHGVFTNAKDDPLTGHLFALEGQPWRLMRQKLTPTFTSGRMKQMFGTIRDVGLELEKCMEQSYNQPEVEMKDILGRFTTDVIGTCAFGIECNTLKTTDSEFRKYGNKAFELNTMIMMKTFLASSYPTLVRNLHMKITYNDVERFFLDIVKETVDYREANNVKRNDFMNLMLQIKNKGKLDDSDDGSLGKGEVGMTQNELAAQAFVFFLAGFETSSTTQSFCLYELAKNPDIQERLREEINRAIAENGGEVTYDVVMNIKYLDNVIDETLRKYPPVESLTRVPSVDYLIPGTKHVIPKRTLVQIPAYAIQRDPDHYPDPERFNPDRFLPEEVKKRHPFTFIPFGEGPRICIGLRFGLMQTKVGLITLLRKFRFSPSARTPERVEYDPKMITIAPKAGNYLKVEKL
T2 sequence (Q86QH5 1-679 partner): T1 sequence (Q86QH5 1-679 partner)
T2 sequence (Q86QH4 1-128 partner): T1 sequence (Q86QH4 1-128 partner)

CYP9J5 = biological target: T3, CYP9J5 (Anopheles gambiae, UniProt Q5TN57); assay: biochemical
T3 sequence (Q5TN57 1-545): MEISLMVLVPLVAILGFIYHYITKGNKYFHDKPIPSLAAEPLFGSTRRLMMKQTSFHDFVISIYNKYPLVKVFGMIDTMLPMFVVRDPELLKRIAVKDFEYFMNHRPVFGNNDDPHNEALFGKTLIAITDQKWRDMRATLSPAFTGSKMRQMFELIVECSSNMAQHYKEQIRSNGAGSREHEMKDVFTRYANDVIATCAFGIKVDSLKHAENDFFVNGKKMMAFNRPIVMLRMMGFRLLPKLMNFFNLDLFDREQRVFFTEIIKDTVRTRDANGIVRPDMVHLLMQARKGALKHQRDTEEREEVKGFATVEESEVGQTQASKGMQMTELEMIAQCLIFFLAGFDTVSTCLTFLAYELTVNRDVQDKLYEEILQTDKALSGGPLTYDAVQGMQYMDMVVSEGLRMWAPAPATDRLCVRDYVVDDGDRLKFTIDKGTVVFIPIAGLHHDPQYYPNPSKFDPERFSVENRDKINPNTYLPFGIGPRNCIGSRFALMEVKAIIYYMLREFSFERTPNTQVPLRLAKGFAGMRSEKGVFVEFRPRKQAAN
T3 sequence (Q86QH5 1-679 partner): T1 sequence (Q86QH5 1-679 partner)
T3 sequence (Q86QH4 1-128 partner): T1 sequence (Q86QH4 1-128 partner)

CYP6M2 = CYP6M2 (Anopheles gambiae, UniProt Q7Q449); assay: biochemical
Sequence of CYP6M2 (Q7Q449 1-499, one chain of several): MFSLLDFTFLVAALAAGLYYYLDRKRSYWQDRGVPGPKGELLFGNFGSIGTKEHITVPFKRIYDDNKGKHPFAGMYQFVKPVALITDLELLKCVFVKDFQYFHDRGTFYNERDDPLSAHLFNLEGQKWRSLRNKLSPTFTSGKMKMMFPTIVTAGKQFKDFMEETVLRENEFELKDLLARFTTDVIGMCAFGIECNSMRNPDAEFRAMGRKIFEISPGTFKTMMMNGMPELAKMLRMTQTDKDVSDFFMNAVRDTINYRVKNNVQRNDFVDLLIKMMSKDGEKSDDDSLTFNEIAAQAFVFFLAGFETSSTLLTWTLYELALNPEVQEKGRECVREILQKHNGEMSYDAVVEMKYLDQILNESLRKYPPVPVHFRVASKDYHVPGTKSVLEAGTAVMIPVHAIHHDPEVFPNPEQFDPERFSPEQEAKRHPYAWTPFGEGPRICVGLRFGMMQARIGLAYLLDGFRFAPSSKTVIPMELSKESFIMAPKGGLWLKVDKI

CYP6P3 [2] = biological target: T2, CYP6P3; assay: Reciprocal IC50 of CYP6P3 metabolism of PPF and permethrin; format: biochemical
Method in brief: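 CYP6P3 was expressed with AgCPR in E. coli JM109 membranes, with b5 added at 10:1 b5:P450. Reactions ran at 30 °C for 90 min with shaking: 0.1 μM P450, 1.0 μM b5, 0.2 M Tris-HCl pH 7.4, 0.25 mM MgCl2, NADPH-regenerating system. PPF (0–1.6 mM) or permethrin (0–3.2 mM) was titrated against the other at fixed 20 μM. Substrate loss was read by C18 HPLC at 232 nm, triplicate controls.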

[3] = test system: An. gambiae Kisumu strain; assay: Glass tube assay, ovary development of adult females, Kisumu strain; format: in vivo, Anopheles gambiae
Method in brief: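 Borosilicate glass tubes were coated with PPF at 0.55, 2.75 or 5.5 mg/m2, with an acetone-only tube as control, and used the day they were made. Per concentration, two groups of fifteen 5–7-day-old females (n = 30) were acclimated 60 min, then exposed 3 min. They were held 24 h on 10% sucrose, then five days in the insectary. Ovaries were dissected and scored normal or abnormal.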

Row | SMILES | Inhibition ratio (%): reduction of PPF depletion caused by PBO (CYP6Z2) [%] | Inhibition ratio (%): reduction of PPF depletion caused by PBO (CYP6P3 [1]) [%] | pIC50 (CYP9J5) | strength of inhibition relative to PPF (mosquito P450s) | pIC50 (CYP6M2) | pIC50 (CYP6P3 [2]) | mosquitoes sterilized ([3]; 3 min exposure to 5.5 mg/m^2) | mosquitoes sterilized ([3]; 3 min exposure, half of 5.5 mg/m^2) [%] | % PPF depletion + PBO (CYP6Z2; Anopheles gambiae, pH 7.4) [%] | % PPF depletion −PBO (CYP6Z2; Anopheles gambiae, pH 7.4) [%] | % PPF depletion + PBO (CYP6P3 [1]; Anopheles gambiae, pH 7.4) [%]
1 | CCCCOCCOCCOCc1cc2c(cc1CCC)OCO2 [PBO, piperonyl butoxide] | 87.3 | 91.3 | – | – | – | – | – | – | – | – | –
2 | CC1(C)C(C=C(Cl)Cl)C1C(=O)OCc1cccc(Oc2ccccc2)c1 (mixture of isomers) [Permethrin, 3-phenoxybenzyl (1R,S)-cis,trans-3-(2,2-dichlorovinyl)-2,2-dimethylcyclopropanecarboxylate] | – | – | 5.19 | 2–3 fold | 5.09 | 4.21 | – | – | – | – | –
3 | CC(COc1ccc(Oc2ccccc2)cc1)Oc1ccccn1 (centres unmarked) [PPF, pyriproxyfen] | – | – | 4.72 | – | 4.85 | 4.03 | completely sterilized | 76 | 8.41 ± 1.58 | 66.26 ± 3.02 | 8.68 ± 1.74
